Measured values: ChEMBL document CHEMBL1681789, “New bichalcone analogs as NF-κB inhibitors and as cytotoxic agents inducing Fas/CD95-dependent apoptosis” (Bioorg Med Chem, 2011)
The source made the active and inactive calls. No cut-off for these calls is given here.

Columns and labels:
[1] = system: A549; test: Cytotoxicity against human A549 cells at 20 ug/ml after 3 days; type: functional, cell-based
[2] = system: DU-145; test: Cytotoxicity against human DU145 cells at 20 ug/ml after 3 days; type: functional, cell-based
[3] = Inhibition of Nitric oxide synthase activity in mouse BV2 cells assessed as LPS-induced NO production after 24 hrs by Griess reaction; type: cell-based; conditions: BV-2, 24 h
Procedure, shortened: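 Murine BV2 microglia were cultured in DMEM with 5% FBS and given 1–50 µM drug with 0.5 µg/mL LPS. Nitrite accumulated in the medium over 24 h was measured by Griess reagent. IC50 values are means ± SEM from 3–6 experiments on different days using different passages.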

[4] = system: BV-2; test: Inhibition of NADPH oxidase mediated-ROS production in mouse BV2 cells; type: cell-based
Procedure, shortened: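 Compounds were incubated with 50 µg microglial cell homogenate for 20 min at 37 °C in the dark. Superoxide production was started with 200 µM NADPH, and chemiluminescence was followed for 30 min; the AUC represents ROS production. DPI served as positive control.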

[5] = system: KB; test: Cytotoxicity against human KB cells at 20 ug/ml after 3 days; type: functional, cell-based
[6] = system: HCT-8; test: Cytotoxicity against human HCT8 cells at 20 ug/ml after 3 days; type: functional, cell-based

Row | Structure (SMILES) | IC50 [3] [µM] | Activity [1] | Activity [2] | inhibition [4] | Activity [5] | Activity [6]
1 | CC(=O)c1ccc(N2CCN(Cc3cc(C(C)=O)ccc3O)CC2)cc1 | 6.6 | inactive | inactive | inactive | inactive | inactive
2 | COc1cc(C(C)=O)cc(CN2CCN(c3ccc(C(C)=O)cc3)CC2)c1O | 15.9 | inactive | inactive | inactive | inactive | inactive
3 | Cc1ccsc1/C=C/C(=O)c1ccc(N2CCN(Cc3cc(C(=O)/C=C/c4sccc4C)ccc3O)CC2)cc1 | 7.5 | inactive | inactive | inactive | inactive | inactive
4 | COc1cc(C(=O)/C=C/c2sccc2C)cc(CN2CCN(c3ccc(C(=O)/C=C/c4sccc4C)cc3)CC2)c1O | 3.1 | inactive | inactive | inactive | inactive | inactive
5 | COC(=O)[C@@H](N)CCCNC(=N)N[N+](=O)[O-] [L-NAME] | 18.9 | – | – | – | – | –
6 | Cc1ccc(/C=C/C(=O)c2ccc(N3CCN(Cc4cc(C(=O)/C=C/c5ccc(C)o5)ccc4O)CC3)cc2)o1 | 2.4 | inactive | inactive | inactive | inactive | inactive
7 | COc1cc(C(=O)/C=C/c2cccs2)cc(CN2CCN(c3ccc(C(=O)/C=C/c4cccs4)cc3)CC2)c1O | 2.7 | inactive | inactive | inactive | inactive | inactive
8 | O=C(/C=C/c1ccc2c(c1)OCO2)c1ccc(N2CCN(Cc3cc(C(=O)/C=C/c4ccc5c(c4)OCO5)ccc3O)CC2)cc1 | 2.1 | inactive | inactive | inactive | inactive | inactive

The next lines start with results.

Row | IC50 [3] [µM] | Structure (SMILES) | Activity [1] | Activity [2] | inhibition [4] | Activity [5] | Activity [6]
9 | 1.7 | O=C(/C=C/c1ccco1)c1ccc(N2CCN(Cc3cc(C(=O)/C=C/c4ccco4)ccc3O)CC2)cc1 | inactive | inactive | inactive | inactive | inactive
10 | 30.5 | O=C(/C=C/c1ccccc1Cl)c1ccc(N2CCN(Cc3cc(C(=O)/C=C/c4ccccc4Cl)ccc3O)CC2)cc1 | inactive | inactive | inactive | inactive | inactive
11 | 25.7 | O=C(/C=C/c1ccc(Cl)cc1Cl)c1ccc(N2CCN(Cc3cc(C(=O)/C=C/c4ccc(Cl)cc4Cl)ccc3O)CC2)cc1 | inactive | inactive | inactive | inactive | inactive
12 | 2.8 | O=C(/C=C/c1ccccc1)c1ccc(N2CCN(Cc3cc(C(=O)/C=C/c4ccccc4)ccc3O)CC2)cc1 | inactive | inactive | inactive | inactive | inactive
13 | 1.2 | Cn1cccc1/C=C/C(=O)c1ccc(N2CCN(Cc3cc(C(=O)/C=C/c4cccn4C)ccc3O)CC2)cc1 | inactive | inactive | inactive | inactive | inactive
14 | 10.9 | COc1cc(C(=O)/C=C/c2ccccc2Cl)cc(CN2CCN(c3ccc(C(=O)/C=C/c4ccccc4Cl)cc3)CC2)c1O | inactive | inactive | inactive | inactive | inactive
